Test results reported in ChEMBL document CHEMBL4312029, “Structure-activity relationship studies and in vitro and in vivo anticancer activity of novel 3-aroyl-1,4-diarylpyrroles against solid tumors and hematological malignancies” (Eur J Med Chem, 2020).
Activity calls are given as the source filed them. The rule behind the calls is not given here.

Legend:
PBMC = assay: Cytotoxicity against human PBMC assessed as cell viability by MTT assay; assay type: cell-based
SW-620 = assay: Cytotoxicity against human SW620 cells assessed as reduction in cell viability incubated for 48 hrs by MTT assay; assay type: functional, cell-based
KBM5 [1] = assay: Potentiation of NLT-induced apoptotic cell death in human KBM5 cells expressing IM-sensitive wild type Bcr/Abl at 10 nM co-incubated with NLT for 48 hrs by Annexin V-staining based flow cytometry; assay type: functional
In short: (§1)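 KBM5-WT or KBM5-T315I CML cells treated 48 h with 10 nM nilotinib, with or without 10 nM test compound (each agent alone also run). Apoptosis measured by annexin V staining and flow cytometry, read as percentage of apoptotic cells. Triplicate experiments.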

KBM5 [2] = assay: Induction of apoptotic cell death in human KBM5 cells expressing IM-resistant Bcr/Abl T315I mutant at 10 nM incubated for 48 hrs by Annexin V-staining based flow cytometry; assay type: functional
In short: (§2)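 KBM5-WT and KBM5-T315I cells exposed 48 h to 10 nM test compound alone or combined with 10 nM nilotinib (nilotinib alone as comparator). Apoptotic cells quantified by annexin V staining and flow cytometry; triplicate.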

[3] = Cytotoxicity against human LAMA84-s cells expressing IM-sensitive wild type Bcr/Abl assessed as reduction in cell viability incubated for 48 hrs by MTT assay; assay type: functional, cell-based
U-87 MG = assay: Cytotoxicity against human U87MG cells assessed as reduction in cell viability incubated for 48 hrs by MTS assay; assay type: functional, cell-based, U-87MG ATCC
In short: (§3)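 Increasing concentrations applied to glioblastoma and neuroblastoma lines to give dose-response viability curves; cytotoxic IC50 from triplicate experiments. Incubation 48 h, except U343MG at 72 h.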

KBM5 [4] = assay: Cytotoxicity against human KBM5 cells expressing IM- sensitive wild type Bcr/Abl assessed as reduction in cell viability incubated for 48 hrs by MTT assay; assay type: functional, cell-based; settings: KBM5, 48 h
KBM5 [5] = assay: Potentiation of NLT-induced apoptotic cell death in human KBM5 cells expressing IM-resistant Bcr/Abl T315I mutant at 10 nM co-incubated with NLT for 48 hrs by Annexin V-staining based flow cytometry; assay type: functional; in short: as §1
Tubulin (Homo sapiens) = Tubulin (Homo sapiens) (UniProt P68371+Q9H4B7+P0DPH7+P68366+Q13509+Q71U36+P04350+Q3ZCM7+P07437+P68363+Q9BQE3+Q6PEY2+Q13885+Q9BVA1+Q9BUF5); assay: Inhibition of [3H]colchicine binding to tubulin (unknown origin) at 5 uM incubated for 10 mins by DEAE-cellulose filter method relative to control; assay type: protein-complex assay
SW480 = assay: Cytotoxicity against human SW480 cells assessed as reduction in cell viability incubated for 48 hrs by MTT assay; assay type: functional, cell-based
HT-29 = assay: Cytotoxicity against human HT-29 cells assessed as reduction in cell viability incubated for 48 hrs by MTT assay; assay type: functional, cell-based
[6] = Cytotoxicity against IM resistant human LAMA84-r cells assessed as reduction in cell viability incubated for 48 hrs by MTT assay; assay type: functional, cell-based
HCT-116 = assay: Cytotoxicity against human HCT116 cells assessed as reduction in cell viability incubated for 48 hrs by MTT assay; assay type: functional, cell-based
T98G = assay: Cytotoxicity against human T98G cells assessed as reduction in cell viability incubated for 48 hrs by MTS assay; assay type: functional, cell-based; in short: as §3
T-24 = assay: Cytotoxicity against human T24 cells assessed as reduction in cell viability incubated for 48 hrs by MTT assay; assay type: functional, cell-based; settings: T-24, 48 h
[7] = Cytotoxicity against human SK-N-BE cells assessed as reduction in cell viability incubated for 48 hrs by MTT assay; assay type: functional, cell-based; in short: as §3
KU812 cell line = assay: Cytotoxicity against human KU812 cells expressing IM- sensitive wild type Bcr/Abl assessed as reduction in cell viability incubated for 48 hrs by MTT assay; assay type: functional, cell-based; settings: KU812, 48 h
Tubulin = assay: Inhibition of tubulin polymerization (unknown origin) incubated for 15 mins followed by GTP addition and measured for 20 mins by spectrophotometry; assay type: protein-complex assay, Homo sapiens
In short: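 Tubulin assembly assay with tubulin at 10 µM. IC50 for inhibition of polymerization; run in duplicate or triplicate.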

KBM5 [8] = assay: Induction of apoptotic cell death in human KBM5 cells expressing IM-sensitive wild type Bcr/Abl at 10 nM incubated for 48 hrs by Annexin V-staining based flow cytometry; assay type: functional; in short: as §2
KBM5 [9] = assay: Cytotoxicity against human KBM5 cells expressing IM-resistant Bcr/Abl T315I mutant assessed as reduction in cell viability incubated for 48 hrs by MTT assay; assay type: functional, cell-based; settings: KBM5, 48 h
MCF7 = assay: Cytotoxicity against human MCF7 cells assessed as reduction in cell growth incubated for 96 hrs by MTT assay; assay type: functional, cell-based; settings: MCF7, 96 h
In short: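 Growth inhibition of human breast carcinoma cells, reported as IC50; run in duplicate or triplicate.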

[10] = (§4) Cytotoxicity against human U343MG cells assessed as reduction in cell viability incubated for 72 hrs by MTS assay; assay type: functional, cell-based; settings: U-343MG; in short: as §3
Homo sapiens = species: Homo sapiens; assay: as §4; assay type: functional, cell-based; in short: as §3
[11] = Cytotoxicity against human SK-N-BE(2)C cells assessed as reduction in cell viability incubated for 48 hrs by MTT assay; assay type: functional, cell-based; in short: as §3

Q: With `COc1cc(C(=O)c2cn(-c3ccc(N)cc3)cc2-c2ccc(N)cc2)cc(OC)c1OC` as the compound, how does the Activity (PBMC) read?
A: Non-Toxic

Q: What about the inhibition (SW-620) of the same compound?
A: Dose-dependent effect

Q: And the IC50 (SW-620; SW-620, 48 h)?
A: 61 nM

Q: And the Activity (KBM5 [1])?
A: 50 - 90%

Q: And the Activity (KBM5 [2])?
A: Active

Q: What about the IC50 [3] of the same compound?
A: 8 nM

Q: And the Emax (U-87 MG)?
A: 31.8%

Q: What about the IC50 (U-87 MG) of the same compound?
A: 47.6 to 48 nM

Q: What about the inhibition (U-87 MG; U-87MG ATCC) of the same compound?
A: Dose-dependent effect

Q: What about the IC50 (KBM5 [4]) of the same compound?
A: 10 nM

Q: And the Activity (KBM5 [5])?
A: 50 - 90%

Q: And the inhibition (Tubulin (Homo sapiens))?
A: 87%

Q: What about the inhibition (SW480) of the same compound?
A: Dose-dependent effect

Q: What about the IC50 (SW480; SW480, 48 h) of the same compound?
A: 153 nM

Q: And the inhibition (HT-29)?
A: Dose-dependent effect

Q: What about the IC50 (HT-29; HT-29, 48 h) of the same compound?
A: 34 nM

Q: And the IC50 [6]?
A: 10 nM

Q: And the inhibition (HCT-116)?
A: Dose-dependent effect

Q: What about the IC50 (HCT-116; HCT-116, 48 h) of the same compound?
A: 41 nM

Q: And the Emax (T98G)?
A: 36.2%

Q: What about the IC50 (T98G) of the same compound?
A: 24 to 24.3 nM

Q: What about the inhibition (T98G) of the same compound?
A: Dose-dependent effect

Q: And the IC50 (T-24)?
A: 58 nM

Q: What about the IC50 [7] of the same compound?
A: 303 nM

Q: And the IC50 (KU812 cell line)?
A: 5 nM

Q: What about the IC50 (Tubulin) of the same compound?
A: 380 nM

Q: And the Activity (KBM5 [8])?
A: Active

Q: And the IC50 (KBM5 [9])?
A: 12 nM

Q: And the IC50 (MCF7)?
A: 15 nM

Q: And the Emax [10]?
A: 34%

Q: And the IC50 [10]?
A: 21.5 to 22 nM

Q: What about the inhibition (Homo sapiens) of the same compound?
A: Dose-dependent effect

Q: And the IC50 [11]?
A: 147 nM
